Results as given in ChEMBL document CHEMBL1140214, “Antitumor activity of new substituted 3-(5-imidazo[2,1-b]thiazolylmethylene)-2-indolinones and 3-(5-imidazo[2,1-b]thiadiazolylmethylene)-2-indolinones: selectivity against colon tumor cells and effect on cell cycle-related events” (2008).

Columns and labels:
[1] = system: Leukemia cell; experiment: Antitumor activity against human Leukemia cells after 48 hrs by SRB assay; format: functional; conditions: for GI50 / TGI / LC50 (concentration killing 50% of cells): Homo sapiens, Leukemia cell, 48 h; for TGI: read-out: pTGI (converted)
Outline: (§1)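 NCI 60-cell panel two-stage screen: a single-dose pass at 10^-5 M, then five-dose testing for active compounds. Compounds were dissolved in DMSO and tested at five 10-fold dilutions, the highest 10^-4 M (10^-3 M in some cases). Results are given as the negative log molar concentration at three end points: pGI50, pTGI (total growth inhibition) and pLC50. Means are panel-subtype averages.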

[2] = system: NSCLC; experiment: Antitumor activity against human NSCLC cells after 48 hrs by SRB assay; format: functional; conditions: for GI50 / LC50 / TGI: Homo sapiens, NSCLC, 48 h; for TGI: read-out: pTGI (converted); outline: as §1
[3] = Antitumor activity against human Colon cancer cells after 48 hrs by SRB assay; format: functional, Cancer cell lines; conditions: for GI50 / LC50 (50% lethal concentration) / TGI: Homo sapiens, Cancer cell lines, 48 h; for TGI: read-out: pTGI (converted); outline: as §1
[4] = Antitumor activity against human CNS cancer cells after 48 hrs by SRB assay; format: functional, Cancer cell lines; conditions: for TGI: read-out: pTGI (converted); outline: as §1
[5] = system: Melanoma cell; experiment: Antitumor activity against human Melanoma cells after 48 hrs by SRB assay; format: functional; conditions: for CC50: read-out: pLC50 (the source's name) (converted); for TGI: read-out: pTGI (converted); outline: as §1
[6] = Antitumor activity against human ovarian cancer cells after 48 hrs by SRB assay; format: functional, Cancer cell lines; conditions: for GI50 / LC50 (concentration killing 50% of cells) / TGI: Homo sapiens, Cancer cell lines, 48 h; for TGI: read-out: pTGI (converted); outline: as §1
[7] = Antitumor activity against human renal cancer cells after 48 hrs by SRB assay; format: functional, Cancer cell lines; conditions: for GI50 / LC50 (concentration killing 50% of cells) / TGI: Homo sapiens, Cancer cell lines, 48 h; for TGI: read-out: pTGI (converted); outline: as §1
[8] = Antitumor activity against human prostate cancer cells after 48 hrs by SRB assay; format: functional, Cancer cell lines; conditions: for GI50 / LC50 / TGI: Homo sapiens, Cancer cell lines, 48 h; for TGI: read-out: pTGI (converted); outline: as §1
[9] = Antitumor activity against human Breast cancer cells after 48 hrs by SRB assay; format: functional, Cancer cell lines; conditions: for GI50 / LC50 / TGI: Homo sapiens, Cancer cell lines, 48 h; for TGI: read-out: pTGI (converted); outline: as §1
[10] = Homo sapiens, Cancer cell lines, 48 h
[11] = Homo sapiens, Cancer cell lines, 48 h, read-out: pGI50 (converted)
[12] = Homo sapiens, Melanoma cell, 48 h, read-out: pGI50 (converted)
[13] = Homo sapiens, Melanoma cell, 48 h

Compound	GI [1]	GI50 [1]	TGI [1]	GI [2]	GI50 [2]	TGI [2]	GI [3]	GI50 [3]	GI50 [4]	GI50 [4, 11]	GI50 [5]	GI50 [5, 12]	TGI [5, 13]	GI [6]	GI50 [6]	GI [7]	GI50 [7]	GI [8]	GI50 [8]	GI [9]	other results
Cc1cn2c(/C=C3/C(=O)Nc4ccccc43)c(-c3ccc(Cl)cc3)nc2s1	18.2 µM	18.2 µM	44.7 µM	8.13 µM	8.13 µM	17.8 µM	10.23 µM	10.2 µM	6.76 µM	6.76 µM	9.55 µM	9.55 µM	19.1 µM	10 µM	10 µM	3.31 µM	3.31 µM	9.77 µM	9.77 µM	6.46 µM	LC50 [2]: 38 µM; LC50 (50% lethal concentration) [3]: 38.9 µM; TGI [3]: 21.4 µM; LC50 [4, 10]: 30.2 µM; TGI [4, 10]: 15.1 µM; CC50 [5, 13]: 32.4 µM; LC50 (concentration killing 50% of cells) [6]: 39.8 µM; TGI [6]: 20.4 µM; LC50 (concentration killing 50% of cells) [7]: 33.1 µM; TGI [7]: 18.6 µM; LC50 [8]: 28.8 µM; TGI [8]: 17 µM; GI50 [9]: 6.46 µM; LC50 [9]: 35.5 µM; TGI [9]: 17.8 µM
COc1ccc(OC)c(-c2nc3sccn3c2/C=C2/C(=O)N(C)c3ccccc32)c1	7.41 µM	7.41 µM	44.7 µM	26.92 µM	26.9 µM	74.1 µM	23.44 µM	23.4 µM	21.38 µM	21.4 µM	19.5 µM	19.5 µM	47.9 µM	29.51 µM	29.5 µM	27.54 µM	27.5 µM	25.12 µM	25.1 µM	15.85 µM	LC50 (concentration killing 50% of cells) [1]: 97.7 µM; LC50 (50% lethal concentration) [3]: 95.5 µM; TGI [3]: 67.6 µM; LC50 [4, 10]: 97.7 µM; TGI [4, 10]: 57.5 µM; CC50 [5, 13]: 87.1 µM; TGI [6]: 81.3 µM; TGI [7]: 72.4 µM; TGI [8]: 91.2 µM; GI50 [9]: 15.8 µM; TGI [9]: 53.7 µM
Cc1cn2c(/C=C3/C(=O)N(C)c4ccc(Cl)cc43)c(C)nc2s1	1.45 µM	1.45 µM	11.7 µM	7.94 µM	7.94 µM	41.7 µM	2.69 µM	2.69 µM	3.16 µM	3.16 µM	5.5 µM	5.5 µM	63.1 µM	3.8 µM	3.8 µM	6.03 µM	6.03 µM	1 µM	1 µM	6.76 µM	LC50 (50% lethal concentration) [3]: 83.2 µM; TGI [3]: 38 µM; LC50 [4, 10]: 79.4 µM; TGI [4, 10]: 28.8 µM; TGI [6]: 44.7 µM; TGI [7]: 61.7 µM; TGI [8]: 4.37 µM; GI50 [9]: 6.76 µM; TGI [9]: 33.1 µM
Cc1cn2c(/C=C3/C(=O)N(C)c4ccc(O)cc43)c(C)nc2s1	3.39 µM	3.39 µM	27.5 µM	12.88 µM	12.9 µM	67.6 µM	3.89 µM	3.89 µM	4.57 µM	4.57 µM	7.41 µM	7.41 µM	63.1 µM	9.12 µM	9.12 µM	13.18 µM	13.2 µM	12.59 µM	12.6 µM	4.57 µM	TGI [3]: 56.2 µM; TGI [4, 10]: 37.2 µM; TGI [6]: 52.5 µM; TGI [7]: 85.1 µM; GI50 [9]: 4.57 µM; TGI [9]: 38 µM
Cc1nn2c(/C=C3/C(=O)Nc4ccc(Cl)cc43)c(C)nc2s1	14.13 µM	14.1 µM	81.3 µM	53.7 µM	53.7 µM	89.1 µM	14.13 µM	14.1 µM	29.51 µM	29.5 µM	41.69 µM	41.7 µM	97.7 µM	52.48 µM	52.5 µM	56.23 µM	56.2 µM	43.65 µM	43.7 µM	28.18 µM	TGI [4, 10]: 97.7 µM; GI50 [9]: 28.2 µM; TGI [9]: 83.2 µM
COc1ccc2c(c1)/C(=C\c1c(-c3cc(OC)ccc3OC)nc3sc(C)cn13)C(=O)N2C	15.85 µM	15.8 µM	63.1 µM	28.84 µM	28.8 µM	89.1 µM	33.11 µM	33.1 µM	23.99 µM	24 µM	25.12 µM	25.1 µM	56.2 µM	25.7 µM	25.7 µM	30.9 µM	30.9 µM	30.9 µM	30.9 µM	28.84 µM	TGI [3]: 81.3 µM; TGI [4, 10]: 74.1 µM; TGI [6]: 91.2 µM; TGI [7]: 97.7 µM; TGI [8]: 97.7 µM; GI50 [9]: 28.8 µM; TGI [9]: 95.5 µM
Cc1cn2c(/C=C3/C(=O)Nc4ccc(O)cc43)c(-c3ccc(Cl)cc3)nc2s1	12.59 µM	12.6 µM	38.9 µM	16.6 µM	16.6 µM	55 µM	24.55 µM	24.5 µM	13.18 µM	13.2 µM	15.14 µM	15.1 µM	57.5 µM	13.8 µM	13.8 µM	15.14 µM	15.1 µM	15.14 µM	15.1 µM	15.85 µM	LC50 (concentration killing 50% of cells) [1]: 95.5 µM; LC50 [2]: 91.2 µM; TGI [3]: 75.9 µM; LC50 [4, 10]: 81.3 µM; TGI [4, 10]: 35.5 µM; CC50 [5, 13]: 89.1 µM; LC50 (concentration killing 50% of cells) [6]: 89.1 µM; TGI [6]: 44.7 µM; LC50 (concentration killing 50% of cells) [7]: 87.1 µM; TGI [7]: 50.1 µM; LC50 [8]: 79.4 µM; TGI [8]: 50.1 µM; GI50 [9]: 15.8 µM; LC50 [9]: 95.5 µM; TGI [9]: 56.2 µM
COc1ccc2c(c1)/C(=C\c1c(-c3ccc(C)cc3)nc3sc(C)cn13)C(=O)N2	4.07 µM	4.07 µM	51.3 µM	14.45 µM	14.5 µM	77.6 µM	12.88 µM	12.9 µM	14.45 µM	14.5 µM	16.22 µM	16.2 µM	55 µM	18.2 µM	18.2 µM	13.18 µM	13.2 µM	4.68 µM	4.68 µM	12.88 µM	TGI [3]: 66.1 µM; TGI [6]: 97.7 µM; TGI [7]: 67.6 µM; GI50 [9]: 12.9 µM
